Screening data from PubChem BioAssay.
Hits are enriched below; roughly 2.3% of the tested compounds scored in any of these assays.
MEKK2 WT-MEK5: raises or lowers MEK5 binding to wildtype human MEKK2 PB1 domain. binding response (% of control), % at 10 µM. Q9Y2U5. AID 1531. 290,000 compounds, 1.1% hits. bead flow cytometry, Alexa488-MEK5 binding to MEKK2 WT; actives lie on both sides; in the data active = binding response below about 67% or above about 130%
MEKK3 PB1 HTS: modulators (inhibitors or enhancers) of MEK5 binding to human MEKK3 PB1 domain; 290,000 compounds, 1.4% hits; binding response (% of control), % at 10 µM; bead-based flow cytometry, Alexa488-MEK5 binding to MEKK3; actives lie on both sides; 0 = blocked by unlabeled MEK5, 100 = vehicle; Q99759; AID 1529;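 active = binding response more than 3 SD above or below the average of its plate-row segment, actives on both sides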;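 note: Alexa488 bead fluorescence after subtracting the streptavidin-only scavenger bead signal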
Arrestin-AP2 inh: blocks beta-arrestin peptide binding to AP2 adaptin; 340,000 compounds, 0.31% hits; inhibition, % at 10 µM; FITC-arrestin peptide / GST-AP2 beads, flow cytometry; AP2 beta2 appendage carries R879A mutation; AID 504490;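 active = inhibition above a set limit, near 3 SD of compounds lacking own fluorescence, cut at about 54% in these data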;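 note: plate controls were DMSO wells for no effect and 5 µM unlabelled arrestin peptide for full effect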
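System: GST-AP2 R879A bound to glutathione beads, E. coli-expressed. Also added: 50 nM FITC-arrestin peptide. Schedule: compound with beads 12 min RT, then probe 1 h RT. Signal: bead flow cytometry, FITC channel. Read-out basis: percent response.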
MEKK2 mut-MEK5: signal of MEK5 binding to mutant human MEKK2 PB1 domain; bead flow cytometry, Alexa488-MEK5 binding to MEKK2 mutant; percent response, % at 10 µM; 290,000 compounds, 0.35% hits; in the data active = percent response above about 24%, passing the limit was not always enough
Arr AP2 CP1: inhibitors of human beta-arrestin and AP2 interaction; 1,300 compounds, 2% hits; GST-AP2 beads, FITC arrestin peptide binding, flow cytometry; GST-fused beta2-adaptin appendage, R879A mutant; shares compounds with Arrestin-AP2 inh; inhibition, % at 10 µM;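 active = inhibition above a set limit, roughly 3 SD of non-fluorescent compound noise, cut at about 38% in these data; inactive = inhibition at or below that limit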;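 note: loss of bead fluorescence from 50 nM FITC arrestin peptide bound to appendage; 0% = negative control wells and 100% = excess unlabelled arrestin peptide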
Target sequence (P63010 whole entry, looked up, the tested form may be a part, one chain of several): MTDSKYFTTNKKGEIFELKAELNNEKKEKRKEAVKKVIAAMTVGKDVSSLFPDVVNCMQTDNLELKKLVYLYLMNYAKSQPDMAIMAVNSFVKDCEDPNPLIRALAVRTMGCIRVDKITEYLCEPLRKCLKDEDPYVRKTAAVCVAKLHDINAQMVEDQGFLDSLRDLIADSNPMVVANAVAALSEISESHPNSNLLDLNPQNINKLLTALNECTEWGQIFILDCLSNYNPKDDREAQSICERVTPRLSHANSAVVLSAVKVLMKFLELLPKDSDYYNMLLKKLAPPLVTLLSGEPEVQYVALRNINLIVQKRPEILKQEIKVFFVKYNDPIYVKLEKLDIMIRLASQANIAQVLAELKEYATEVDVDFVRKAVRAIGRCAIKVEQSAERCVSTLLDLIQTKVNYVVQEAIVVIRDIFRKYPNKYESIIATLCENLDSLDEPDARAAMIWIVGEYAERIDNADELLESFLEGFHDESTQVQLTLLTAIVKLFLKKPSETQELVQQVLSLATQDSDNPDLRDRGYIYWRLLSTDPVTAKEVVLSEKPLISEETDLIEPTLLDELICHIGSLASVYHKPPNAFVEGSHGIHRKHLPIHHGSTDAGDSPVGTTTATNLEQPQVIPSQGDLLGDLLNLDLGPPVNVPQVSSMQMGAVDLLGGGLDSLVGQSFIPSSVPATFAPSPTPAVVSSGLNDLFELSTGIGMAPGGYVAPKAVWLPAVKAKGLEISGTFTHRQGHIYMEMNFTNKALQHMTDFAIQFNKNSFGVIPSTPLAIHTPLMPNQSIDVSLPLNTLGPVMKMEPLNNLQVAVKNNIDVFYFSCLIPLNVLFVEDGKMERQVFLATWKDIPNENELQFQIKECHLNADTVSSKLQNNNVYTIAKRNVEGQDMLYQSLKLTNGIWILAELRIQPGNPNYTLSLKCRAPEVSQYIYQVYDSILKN
GST-FITC bead: disrupts GST binding to glutathione beads, arrestin-AP2 artifact. shares compounds with Arrestin-AP2 inh. GST-fluorescein binding to GSH beads, fluorescence, counter-screen. inhibition, % at 10 µM. 1,300 compounds, 2% hits. AID 588338;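 active = inhibition above 50%, about 3 SD of the inhibition seen with non-fluorescent compounds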;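 note: fluorescein maleimide labelled GST captured on 4 micron glutathione beads; higher means more loss of bead fluorescence from quenching or blocked binding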
The depositor's hits bear a star; . = no result given.

SMILES	MEKK2 WT-MEK5	MEKK3 PB1 HTS	Arrestin-AP2 inh	MEKK2 mut-MEK5	Arr AP2 CP1	GST-FITC bead
O=C(NCc1ccccc1OC(F)(F)F)C1CCC(=O)N(Cc2ccccn2)C1 (configuration not stated)	99	99	16	2	.	.
COc1ccc(CN2CCC(C(N)=O)CC2)cc1OCc1ccccc1	107	103	10	0	.	.
N#Cc1ccccc1S(=O)(=O)N1CCN(C(=O)c2cn(-c3ccccc3)nc2-c2cccnc2)CC1	.	.	3	.	.	.
CC(=O)Nc1ccc(S(=O)(=O)N[C@@H](C)C(=O)OCC(=O)c2ccc(C)cc2)cc1	.	.	-12	.	.	.
CCN(CC)CCN(C(=O)c1ccc2c(c1)CCCC2)c1nc2ccc(OC)cc2s1	130	106	2	18	.	.
CCOC(=O)Cc1csc(NC(=O)COc2ccc(OC)cc2)n1	99	99	1	5	.	.
O=C(Nc1cccnc1)c1ccc(Cl)c(Cl)c1	106	106	11	5	.	.
CCc1ccc(CN(C)C(=O)c2cc(S(=O)(=O)N3CCOCC3)ccc2N2CCCC2)cc1	.	.	-4	.	-15	-4
CCCCn1c(NC(=O)c2ccccc2)c(C#N)c2nc3ccccc3nc21	.	.	6	.	.	.
Cn1nc(C(=O)NNC(=O)Cc2ccc(S(=O)(=O)N3CCOCC3)s2)c2ccccc2c1=O	.	.	-44	.	.	.
COc1ccc(CCN2CC(C(=O)NCCc3ccc(F)cc3)CCC2=O)cc1 (configuration not stated)	104	100	11	1	4	-5
CN(C)C(CNC(=O)CNC(=O)c1ccc2ccccc2c1)c1ccccc1 (configuration not stated)	103	101	59*	2	14	0
COc1ccccc1NC(=O)NC(N)=O	110	109	4	2	.	.
CCc1ccc2[nH]c(=O)c(CN(CCN3CCCC3)C(=O)NC3CCCCC3)cc2c1	122	107	-2	12	18	1
CCN(CC(=O)NC(C)(C)C)C(=O)COc1c(Cl)cc(Cl)c2ccc(C)nc12	101	98	1	7	.	.
Cc1cccc2cc(CN(CC3CCCO3)C(=O)NC3CCCCC3)c(=O)[nH]c12 (configuration not stated)	93	93	-6	-5	0	-4
COc1ccc(S(=O)(=O)c2ccc(OCC3CO3)cc2)cc1 (configuration not stated)	101	102	64*	-2	12	-2
O=c1cc(CO)[nH]cc1OCc1ccccc1	102	94	61*	-1	-5	-5
COc1ccc(CCNC(=O)c2cc(S(=O)(=O)N3CCOCC3)ccc2N2CCCC2)cc1OC	.	.	-11	.	-11	2
Cc1c(C(=O)N/N=C/c2ccc(N(C)C)cc2)[nH]c2ccc(Cl)cc12	107	108	90*	4	14	-7
O=C(NC1CCCC1)C(c1ccc(O)cc1)N(CC1CCCO1)C(=O)C1COc2ccccc2O1 (configuration not stated)	96	99	22	-1	.	.
Cn1c(N)c(C(=O)CSc2ccccn2)c(=O)n(C)c1=O	95	98	-8	-2	.	.
Cc1ccc2[nH]c3c(N4CCN(Cc5ccccc5)CC4)ncnc3c2c1	105	111	16	1	.	.
C=CCn1c(Oc2ccc(C=O)cc2OCC)nc2c1c(=O)n(C)c(=O)n2C	100	97	-2	2	.	.
CCCCOC(=O)C[N+](C)(C)CCOC1CC2CCC1(C)C2(C)C (configuration not stated)	110	119	0	1	.	.
SMILES	MEKK2 WT-MEK5	MEKK3 PB1 HTS	Arrestin-AP2 inh	MEKK2 mut-MEK5	Arr AP2 CP1	GST-FITC bead
CCN(CC)CCCC(C)Nc1c2ccc(Cl)cc2nc2ccc(OC)cc12 (configuration not stated)	137	97	.	19	.	.
CC1CCCN(CCCNC(=O)c2ccc3c(c2)N(Cc2ccccc2F)C(=O)c2ccccc2S3(=O)=O)C1 (configuration not stated)	136*	111	59*	18	20	-14
O=C(NCC1(N2CCCCC2)CCCCC1)c1cccc(S(=O)(=O)Nc2ccc(F)cc2)c1	.	.	11	.	-6	-4
CCOC(=O)C1=C(C)NC2=C(C(=O)CCC2)C1c1coc2ccccc2c1=O (configuration not stated)	91	91	0	-4	.	.
O=C1Nc2ccc(NS(=O)(=O)c3cccs3)c3cccc1c23	.	.	96*	.	13	2
COc1ccc(C(=S)N2CCOCC2)cc1OC(=O)c1ccccc1Cl	99	101	32	-1	.	.
CC(=O)Nc1ccc(C(=O)NNC(=O)c2cccs2)cc1	85	85	1	-3	.	.
CC(Sc1nnc(Cc2cccs2)n1C)C(=O)Nc1ccc(C(N)=O)cc1 (configuration not stated)	.	.	-1	.	.	.
CCN(C(=O)COC(=O)/C(=C/c1ccccc1)NC(C)=O)c1c(N)n(Cc2ccccc2)c(=O)[nH]c1=O	.	.	-5	.	.	.
CC1(C(=O)Nc2cccc(-n3cnnn3)c2)Cc2ccccc2C(=O)O1 (configuration not stated)	.	.	15	.	.	.
CCc1ccccc1NC(=O)Nc1cnccn1	106	103	45	8	-12	-6
CC(C)CN1CCC(=O)N(CCOc2ccccc2)CC1	101	102	57*	5	9	-1
CN1CCN(C(=O)c2cc(Cl)ccc2NC(=O)c2ccc(Cl)cc2Cl)CC1	115	107	-10	9	.	.
O=C(O)c1cccc(N/N=C/c2sc(N3CCOCC3)nc2-c2ccccc2)c1	97	102	7	0	.	.
CCCCc1cc(=O)oc2c(CN3CCN(C)CC3)c(O)ccc12	104	99	54*	3	-9	-5
CCc1cc(C(=O)c2ccc(C)cc2)c(NC(=O)CCl)s1	104	118	-5	3	.	.
CC(=O)CC(=O)Nc1ccccc1NC(C)=O	76	65	20	-16	-4	-5
Nn1c(SCC(=O)Nc2ccc(OC(F)F)cc2)nnc(Cc2ccccc2)c1=O	.	.	-6	.	.	.
CS(=O)(=O)NN1C(=O)c2ccccc2NC1c1ccccc1F (configuration not stated)	94	90	9	-1	.	.
COc1ccc(OC)c(NC(=O)CCCCCn2nnc3ccccc3c2=O)c1	102	104	28	2	.	.
